The source made the active and inactive calls. The rule behind the calls is not given here.
Tests used:
[1] = test system: Candida albicans; assay: Antiproliferative activity against Candida albicans SC5314 assessed as cell killing after 24 hrs by MTS assay; assay type: functional
Summary of the method: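 SC5314 grown overnight in YNB (pH 7.0) with 50 mM glucose at 30°C, 120 rpm, washed in PBS. Suspensions at 1 × 10⁷ cells/ml exposed to farnesol at final 0, 10, 40, 100, 200, 300 μM for 24 h at 30°C with shaking, with methanol vehicle controls. MTS reagent added for 4 h at 37°C, A490 read, and % killed cells calculated.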

[2] = test system: Candida albicans; assay: Upregulation of POR1 expression in Candida albicans SC5314 at 200 uM after 24 hrs by MALDI-TOF MS; assay type: functional, organism-based
Summary of the method: (§1)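 SC5314 grown overnight at 30°C, 120 rpm, in yeast nitrogen base (pH 7.0) with 50 mM glucose. Cells were washed in PBS and adjusted to OD600 0.1, then treated 24 h with farnesol from a methanol dilution; controls received methanol. Proteomes of treated and untreated cells were compared by 2-D SDS-PAGE and MALDI-TOF MS, with ProFound searches of the NCBI nonredundant database. Spots changed at least 1.5-fold in three independent experiments were counted.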

[3] = test system: Candida albicans; assay: Downregulation of carboxymethylenebutenolidase expression in Candida albicans SC5314 at 200 uM after 24 hrs by MALDI-TOF MS; assay type: functional, organism-based
Summary of the method: (§2)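 Overnight YNB-glucose SC5314 culture, PBS-washed, adjusted to OD600 0.1 and treated 24 h with 40 or 200 μM farnesol (methanol in controls). Proteomes were compared with untreated cells by 2D SDS-PAGE and MALDI-TOF MS, searched against NCBI nonredundant database. Spots were counted as changed at ≥1.5-fold in three independent experiments.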

[4] = test system: Candida albicans; assay: Downregulation of Glyceraldehyde-3-phosphate dehydrogenase expression in Candida albicans SC5314 at 200 uM after 24 hrs by MALDI-TOF MS; assay type: functional, organism-based; summary of the method: as §2
[5] = test system: Candida albicans; assay: Upregulation of 6-Phosphogluconate dehydrogenase expression in Candida albicans SC5314 at 40 uM after 24 hrs by MALDI-TOF MS; assay type: functional, organism-based; summary of the method: as §2
[6] = test system: Candida albicans; assay: Upregulation of Heat shock protein 70 expression in Candida albicans SC5314 at 40 uM after 24 hrs by MALDI-TOF MS; assay type: functional, organism-based; summary of the method: as §2
[7] = test system: Candida albicans; assay: Upregulation of Aryl-alcohol dehydrogenase expression in Candida albicans SC5314 at 40 uM after 24 hrs by MALDI-TOF MS; assay type: functional, organism-based; summary of the method: as §2
[8] = test system: Candida albicans; assay: Upregulation of Putative Rho protein GDP dissociation factor expression in Candida albicans SC5314 at 200 uM after 24 hrs by MALDI-TOF MS; assay type: functional, organism-based; summary of the method: as §1
[9] = test system: Candida albicans; assay: Induction of ROS accumulation in mitochondria of Candida albicans SC5314 at 40 uM after 3 hrs by Fluorescence analysis; assay type: functional
Summary of the method: (§3)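 Cells were exposed 3 h to 40, 100 or 200 μM farnesol, with methanol control and H2O2 positive control. Washed cells were stained 30 min in the dark with a mix of dichlorodihydrofluorescein diacetate, propidium iodide and calcofluor white, then washed and viewed by confocal microscopy. % green (ROS) cells of all cells was scored, with red (necrotic) cells scored separately.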

[10] = test system: Candida albicans; assay: Induction of ROS accumulation in mitochondria of Candida albicans SC5314 at 200 uM after 3 hrs by Fluorescence analysis; assay type: functional; summary of the method: as §3
[11] = test system: Candida albicans; assay: Induction of apoptosis in Candida albicans SC5314 at 100 uM after 24 hrs by TUNEL assay; assay type: functional
Summary of the method: (§4)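 After 24 h in farnesol (40, 100, 200 μM), cells were PBS-washed, fixed in 4% paraformaldehyde (pH 7.4) 1 h at 20°C, and permeabilized 2 min on ice. They were labeled with 9:1 label:enzyme TUNEL mix 1 h at 37°C in the dark and examined by fluorescence microscopy at 515–565 nm. Flow cytometry counted % positive of 30,000 gated cells, gates set by no-enzyme and DNase-treated controls.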

[12] = test system: Candida albicans; assay: Induction of apoptosis in Candida albicans SC5314 at 200 uM after 24 hrs by TUNEL assay; assay type: functional; summary of the method: as §4

CC(C)=CCC/C(C)=C/CC/C(C)=C/CO [FARNESOL]
Activity [1]: 60% | Activity [2]: Active | Activity [3]: Active | Activity [4]: Active | Activity [5]: Active | Activity [6]: Active | Activity [7]: Active | Activity [8]: Active | Activity [9]: 26% | Activity [10]: 65% | Activity [11]: 10.2% | Activity [12]: 14.5%
